The text below walks through data of ChEMBL document CHEMBL1140343, “3-Alkylamino-4H-1,2,4-benzothiadiazine 1,1-dioxides as ATP-sensitive potassium channel openers: effect of 6,7-disubstitution on potency and tissue selectivity” (J Med Chem, 2005).

For assay [1], the species on record is Rattus norvegicus. The assay is described as follows: Percent residual insulin release in rat pancreatic islets upon incubation with the compound (1 uM) at 37 degree C for 90 mins. In kind it is functional. In a few lines:
(§1)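 Islets isolated by collagenase digestion from fed Wistar rats (180–220 g); groups of 10 preincubated 30 min at 37 °C in bicarbonate-buffered salt medium with 2.8 mM glucose and 0.5% albumin, gassed O2/CO2 95:5. Then incubated 90 min at 37 °C with 16.7 mM glucose plus drug. Insulin measured by radioimmunoassay; release expressed as % of drug-free 16.7 mM glucose control. IC50 estimated.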

The species named for assay [2] is Rattus norvegicus. The assay is described as follows: Percent residual insulin release in rat pancreatic islets upon incubation with the compound (0.1 uM) at 37 degree C for 90 mins. In kind it is functional. In a few lines: as §1
For assay [3], the species on record is Rattus norvegicus. The assay is described as follows: Ratio of EC50 required to relax KCl induced rat aorta ring contractions to that of IC50 required to inhibit insulin release in rat pancreatic islets. The assay is classed as functional.
For assay [4], the species on record is Rattus norvegicus. The assay is described as follows: Concentration required to inhibit insulin release in rat pancreatic islets by 50% upon incubation with the compound at 37 degree C for 90 mins. The assay is classed as functional, organism-based. The conditions noted are these: 1.5 h. The essentials:
as §1

The species named for assay [5] is Rattus norvegicus. The assay is described as follows: Percent residual insulin release in rat pancreatic islets upon incubation with the compound (10 uM) at 37 degree C for 90 mins. The assay is classed as functional. The essentials: as §1
For assay [6], the species on record is Rattus norvegicus. The assay is described as follows: Concentration required to relax KCl induced rat aorta ring contractions by 50% upon incubation with the compound at 37 degree C for 90 mins. In kind it is functional, organism-based. Conditions: 1.5 h. The essentials:
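Endothelium-denuded transverse aortic rings (3–4 mm) from fed Wistar rats (180–220 g); isometric tension recorded by force transducer. After 60 min equilibration, rings contracted with 30 mM KCl; at stable tension, drug added cumulatively until maximal relaxation or 0.3 mM. Relaxation expressed as % of KCl contraction; EC50 taken from dose–response curves; mean ± SEM (n).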

For assay [7], the species on record is Rattus norvegicus. The assay is described as follows: Percent residual insulin release in rat pancreatic islets upon incubation with the compound (50 uM) at 37 degree C for 90 mins. The assay is classed as functional. The essentials:
as §1

As a reminder, the IC50 is the point on the concentration scale where inhibition reaches its midpoint. In the case of `CC(C)NC1=NS(=O)(=O)c2cc(Cl)ccc2N1`, the Release in the assay listed under Rattus norvegicus [1] is given as 36.2%; in the assay listed under Rattus norvegicus [2], 90.4%; in the assay listed under Rattus norvegicus [5], 4.9%. Moreover, the Selectivity in the assay listed under Rattus norvegicus [3] stood at 49.7. Further, the IC50 in the assay listed under Rattus norvegicus [4] worked out at 0.73 µM.
In general, EC50 refers to the concentration that produces a half-maximal response. In the case of `CC(C)NC1=NS(=O)(=O)c2cc(F)ccc2N1`, the Release is reported as 47.3% in the assay listed under Rattus norvegicus [1], 96.9% in the assay filed under Rattus norvegicus [2] and 3.7% in the assay listed under Rattus norvegicus [5]. For the same compound, a half-maximal effect in the assay filed under Rattus norvegicus [6] (EC50) was put at 43.1 µM. The Selectivity in the assay filed under Rattus norvegicus [3] is on record as 56.7. This compound also showed an IC50 in the assay listed under Rattus norvegicus [4] of 0.76 µM.
Regarding `O=S1(=O)N=C(NC2CCC2)Nc2cc(Cl)c(F)cc21`, the Release is reported as 15.3% in the assay listed under Rattus norvegicus [1], 74.5% in the assay filed under Rattus norvegicus [2] and 12.8% in the assay listed under Rattus norvegicus [5]. The compound also returned an EC50 in the assay filed under Rattus norvegicus [6] of 39.9 µM. In addition, the Selectivity in the assay listed under Rattus norvegicus [3] amounted to 173.5. In the assay listed under Rattus norvegicus [4], half-maximal inhibition (IC50) was put at 0.23 µM.
Consider `O=S1(=O)NC(NC2CCC2)=Nc2cc(Cl)c(Br)cc21`, for which the results for the Release in the assay filed under Rattus norvegicus [1] and in the assay filed under Rattus norvegicus [5] were 57.2% and 9.5%, respectively. In the assay filed under Rattus norvegicus [6], the EC50 is 6.6 µM. Further, the Selectivity in the assay filed under Rattus norvegicus [3] is given as 5.5. Also, the IC50 in the assay filed under Rattus norvegicus [4] turned out to be 1.21 µM.
The corresponding values for `O=S1(=O)NC(NC2CC2)=Nc2cc(Cl)c(Cl)cc21` are 92.5%, 17.6%, greater than 30 µM, greater than 9 and 3.34 µM.
As for `O=S1(=O)NC(NC2CCC2)=Nc2cc(Cl)c(Cl)cc21`, the results for the Release in the assay filed under Rattus norvegicus [1] and in the assay filed under Rattus norvegicus [5] were 58.1% and 8.4%, respectively. The compound further displayed an EC50 in the assay filed under Rattus norvegicus [6] of 12.6 µM. The Selectivity in the assay listed under Rattus norvegicus [3] is reported as 10.1. This compound also returned an IC50 in the assay filed under Rattus norvegicus [4] of 1.25 µM.
Turning to `CCCNC1=NS(=O)(=O)c2cc(Cl)c(Cl)cc2N1`, the Release in the assay listed under Rattus norvegicus [1] came out at 60.2%; in the assay listed under Rattus norvegicus [5] it was 9.9%. This compound yielded an EC50 in the assay listed under Rattus norvegicus [6] of 4.7 µM. Also, in the assay listed under Rattus norvegicus [3], the Selectivity worked out at 3.4. The IC50 in the assay filed under Rattus norvegicus [4] was 1.37 µM.
The matching figures for `C=CCNC1=Nc2cc(Cl)c(Cl)cc2S(=O)(=O)N1`: 68.5%, 13.5%, 1.2 µM, 0.63 and 1.89 µM.
As to `COc1ccc2c(c1)S(=O)(=O)NC(NC(C)C)=N2`, the Release came out at 67.6% in the assay listed under Rattus norvegicus [1] and 8.5% in the assay filed under Rattus norvegicus [5]. The Selectivity in the assay filed under Rattus norvegicus [3] is 156.6. In addition, in the assay filed under Rattus norvegicus [4], the IC50 was 1.75 µM.
Take `CCNC1=NS(=O)(=O)c2cc(OC)c(Cl)cc2N1`: the Release in the assay listed under Rattus norvegicus [1] was 38%; in the assay filed under Rattus norvegicus [2], 85.3%; in the assay listed under Rattus norvegicus [5], 7.2%. The compound further came in with an EC50 in the assay listed under Rattus norvegicus [6] of 8.1 µM. Besides, the Selectivity in the assay filed under Rattus norvegicus [3] worked out at 16.9. In addition, half-maximal inhibition in the assay filed under Rattus norvegicus [4] (IC50) required 0.48 µM.
In the assay filed under Rattus norvegicus [6], `CC(C)NC1=NS(=O)(=O)c2cc(F)c(NC(C)C)cc2N1` returned an EC50 greater than 200 µM. In addition, the Release in the assay listed under Rattus norvegicus [7] turned out to be 70.1%.
`CC(C)CNC1=NS(=O)(=O)c2cc(F)c(F)cc2N1`: the Release in the assay listed under Rattus norvegicus [1] is listed as 86.9%; in the assay listed under Rattus norvegicus [5], 42.3%. Further, the EC50 in the assay filed under Rattus norvegicus [6] was greater than 30 µM. For the same compound, in the assay listed under Rattus norvegicus [3], the Selectivity was greater than 5.3. Also, the IC50 in the assay listed under Rattus norvegicus [4] is 5.68 µM.
With `COc1cc2c(cc1Cl)NC(NC1CCC1)=NS2(=O)=O`, the results for the Release in the assay filed under Rattus norvegicus [1], in the assay listed under Rattus norvegicus [2] and in the assay filed under Rattus norvegicus [5] were 38.1%, 90% and 9.2%, respectively. Further, the EC50 in the assay filed under Rattus norvegicus [6] came to 23.4 µM. Moreover, the Selectivity in the assay filed under Rattus norvegicus [3] amounted to 45.9. Half-maximal inhibition in the assay filed under Rattus norvegicus [4] (IC50) required 0.51 µM.
Regarding `CC(C)NC1=NS(=O)(=O)c2cc(F)c(Cl)cc2N1`, the Release in the assay filed under Rattus norvegicus [1] worked out at 5.7%; in the assay listed under Rattus norvegicus [2] it was 64.4%; in the assay listed under Rattus norvegicus [5], 7%. Moreover, a half-maximal response in the assay filed under Rattus norvegicus [6] (EC50) required 41.5 µM. For the same compound, the Selectivity in the assay filed under Rattus norvegicus [3] was determined as 259.4. In the assay listed under Rattus norvegicus [4], this compound showed an IC50 of 0.16 µM.
Take `CCCNC1=NS(=O)(=O)c2cc(F)c(Cl)cc2N1`: the Release in the assay filed under Rattus norvegicus [1] came out at 37.6%; in the assay filed under Rattus norvegicus [2], 92%; in the assay filed under Rattus norvegicus [5] it was 7.5%. This compound also had an EC50 in the assay listed under Rattus norvegicus [6] of 45.3 µM. Further, the Selectivity in the assay filed under Rattus norvegicus [3] stood at 87.1. Inhibition in the assay filed under Rattus norvegicus [4] was half-maximal at 0.52 µM (IC50).
`CCCNC1=NS(=O)(=O)c2cc(F)c(NCCC)cc2N1` returned a Release in the assay filed under Rattus norvegicus [7] of 104.1%.
Regarding `COc1cc2c(cc1Cl)NC(NC(C)C)=NS2(=O)=O`, the values for the Release in the assay listed under Rattus norvegicus [1], in the assay filed under Rattus norvegicus [2] and in the assay filed under Rattus norvegicus [5] were 20.6%, 73.8% and 7.7%, respectively. The EC50 in the assay listed under Rattus norvegicus [6] amounted to 37 µM. Further, the Selectivity in the assay listed under Rattus norvegicus [3] turned out to be 154.2. For the same compound, inhibition in the assay listed under Rattus norvegicus [4] was half-maximal at 0.24 µM (IC50).
In the case of `CC(C)NC1=NS(=O)(=O)c2cc(Br)ccc2N1`, the Release in the assay listed under Rattus norvegicus [1] amounted to 34.9%; in the assay listed under Rattus norvegicus [2], 91%; in the assay listed under Rattus norvegicus [5] it was 8.1%. For the same compound, the EC50 in the assay listed under Rattus norvegicus [6] was 4.8 µM. The Selectivity in the assay listed under Rattus norvegicus [3] stood at 10.2. In the assay filed under Rattus norvegicus [4], the IC50 was 0.47 µM.
For `CCNC1=NS(=O)(=O)c2cc(Cl)c(Cl)cc2N1`, the Release amounted to 8.5% in the assay listed under Rattus norvegicus [1], 83.4% in the assay listed under Rattus norvegicus [2] and 9.1% in the assay listed under Rattus norvegicus [5]. This compound came in with an EC50 in the assay filed under Rattus norvegicus [6] of 1 µM. Also, the Selectivity in the assay filed under Rattus norvegicus [3] is recorded as 4. In the assay filed under Rattus norvegicus [4], 0.25 µM corresponded to half-maximal inhibition (IC50).
Take `CC(C)NC1=NS(=O)(=O)c2cc(Br)c(Cl)cc2N1`: the Release in the assay listed under Rattus norvegicus [1] is 25.7%; in the assay listed under Rattus norvegicus [2], 73.3%; in the assay listed under Rattus norvegicus [5], 7.5%. In addition, the EC50 in the assay filed under Rattus norvegicus [6] was determined as 5.6 µM. Besides, the Selectivity in the assay listed under Rattus norvegicus [3] was found to be 21.5. Besides, the IC50 in the assay filed under Rattus norvegicus [4] came to 0.26 µM.
Turning to `CC(C)NC1=NS(=O)(=O)c2cc(Cl)c(Cl)cc2N1`, the Release in the assay filed under Rattus norvegicus [1] is 13.2%; in the assay listed under Rattus norvegicus [2], 84.9%; in the assay filed under Rattus norvegicus [5], 6.3%. Further, in the assay filed under Rattus norvegicus [6], a half-maximal response (EC50) required 2.3 µM. Also, the Selectivity in the assay listed under Rattus norvegicus [3] was 8.2. The IC50 in the assay listed under Rattus norvegicus [4] stood at 0.28 µM.
For the compound `CCNC1=NS(=O)(=O)c2cc(F)c(Cl)cc2N1`, the Release stood at 7.3% in the assay listed under Rattus norvegicus [1], 73.1% in the assay filed under Rattus norvegicus [2] and 12.7% in the assay filed under Rattus norvegicus [5]. This compound displayed an EC50 in the assay listed under Rattus norvegicus [6] of 42.4 µM. The Selectivity in the assay filed under Rattus norvegicus [3] was determined as 212. For the same compound, the IC50 in the assay filed under Rattus norvegicus [4] was found to be 0.2 µM.
Compound `O=S1(=O)N=C(NC2CCC2)Nc2cc(NC3CCC3)c(F)cc21` returned a Release in the assay listed under Rattus norvegicus [7] of 88.6%.
Consider `CCCCCCNC1=NS(=O)(=O)c2cc(Cl)c(Cl)cc2N1`, for which the concentration for a half-maximal effect (EC50) in the assay listed under Rattus norvegicus [6] was greater than 300 µM. Besides, the Release in the assay listed under Rattus norvegicus [5] is 95.2%.
With `CCNC1=NS(=O)(=O)c2cc(Br)c(Cl)cc2N1`, the Release is recorded as 19.7% in the assay listed under Rattus norvegicus [1], 79.5% in the assay filed under Rattus norvegicus [2] and 7.9% in the assay filed under Rattus norvegicus [5]. The compound also came in with an EC50 in the assay filed under Rattus norvegicus [6] of 3.3 µM. In the assay listed under Rattus norvegicus [3], the Selectivity came out at 12.2. The IC50 in the assay filed under Rattus norvegicus [4] stood at 0.27 µM.
As to `CCNC1=NS(=O)(=O)c2cc(F)c(F)cc2N1`, the Release in the assay filed under Rattus norvegicus [1] was determined as 22%; in the assay filed under Rattus norvegicus [2] it was 94.5%; in the assay listed under Rattus norvegicus [5] it was 10.5%. In the assay filed under Rattus norvegicus [6], a half-maximal response (EC50) required 66.7 µM. For the same compound, the Selectivity in the assay listed under Rattus norvegicus [3] was 180.3. For the same compound, the IC50 in the assay listed under Rattus norvegicus [4] came out at 0.37 µM.
With `CC(C)NC1=NS(=O)(=O)c2cc(F)c(F)cc2N1`, the Release in the assay filed under Rattus norvegicus [1] came to 22.9%; in the assay listed under Rattus norvegicus [2] it was 81.6%; in the assay filed under Rattus norvegicus [5] it was 6.1%. In the assay listed under Rattus norvegicus [6], the response was half-maximal at 102 µM (EC50). In the assay filed under Rattus norvegicus [3], the Selectivity stood at 341.3. Moreover, in the assay listed under Rattus norvegicus [4], 0.3 µM corresponded to half-maximal inhibition (IC50).
`CC1=Nc2ccc(Cl)cc2S(=O)(=O)N1` [DIAZOXIDE]: the Release is recorded as 87.5% in the assay filed under Rattus norvegicus [1] and 73.9% in the assay filed under Rattus norvegicus [5]. Besides, in the assay listed under Rattus norvegicus [3], the Selectivity was 1.
